The source made the active and inactive calls. The calls are words filed in the database; no cut-off is given here.
How the values were obtained:
[1] = test system: A549; experiment: cells; format: functional, cell-based; conditions: Homo sapiens, A549, 72 h
[2] = test system: A-431; experiment: cells; format: functional, cell-based; conditions: Homo sapiens, A-431, 72 h;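 further: antiproliferative activity measured with an MTT assay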
[3] = Toxicity in human A549 cells xenografted BALB/c nude mouse assessed as effect on body weight at 30 mg/kg, ig administered every 2 days for 19 days; format: organism-based; conditions: in vivo, po
In short: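 Female six-week-old BALB/c nude mice received 2.0 × 10^6 A549 cells subcutaneously. Dosing began at mean tumor size 200-400 mm3. 21 mice were randomized to vehicle (water, 30 mL/kg) or drug (30 mg/kg), both intragastric, every 2 days for 19 days. Body weight was recorded. Tumors were caliper-measured twice weekly (V = length × width²/2) and weighed at the end.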

[4] = test system: A549; experiment: Induction of apoptosis in human A549 cells assessed as late apoptotic cells at 8 uM after 72 hrs by FITC-annexin V/propidium iodide-double staining based flow cytometry (reference value: 6.59%); format: functional
[5] = test system: A549; experiment: Induction of apoptosis in human A549 cells assessed as early apoptotic cells at 8 uM after 72 hrs by FITC-annexin V/propidium iodide-double staining based flow cytometry (reference value: 9.38%); format: functional
[6] = test system: A549; experiment: Cytotoxicity against human A549 cells assessed as effect on intracellular ATP levels at 0 to 2 uM after 24 hrs by luciferase-luciferin based assay; format: functional, cell-based
In short: (§1)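 A549 cells were plated at 4000 per well and allowed to settle 12 h. They were then exposed to compound or DMSO for 24 h or 72 h. Medium was removed and reconstituted luciferase-luciferin reagent added. Luminescence was read within 1 min and converted to ATP concentration from a reference plot. Each concentration was run in quadruplicate.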

[7] = test system: A549; experiment: Cytotoxicity against human A549 cells assessed as reduction in intracellular ATP levels at 8 uM after 24 hrs by luciferase-luciferin based assay; format: functional, cell-based
In short: as §1

[8] = molecular target: Epidermal growth factor receptor (Homo sapiens, UniProt P00533, T790M)
[9] = test system: A549; experiment: Cytotoxicity against human A549 cells assessed as depletion of intracellular ATP levels at 8 uM after 72 hrs by luciferase-luciferin based assay; format: functional, cell-based
In short: as §1

[10] = molecular target: Epidermal growth factor receptor (Homo sapiens, UniProt P00533)
[11] = molecular target: Receptor tyrosine-protein kinase erbB-2 (Homo sapiens, UniProt P04626); experiment: Inhibition of wild type human N-terminal His-tagged HER2 cytoplasmic domain (676 to 1255 residues) expressed in baculovirus expression system after 1 hr in presence of ULight-labeled peptide substrate and ATP by LANCE ultra kinase assay
[12] = test system: A549; experiment: Induction of apoptosis in human A549 cells after 72 hrs by FITC-annexin V/propidium iodide-double staining based flow cytometry; format: functional, cell-based
[13] = test system: A549; experiment: Induction of apoptosis in human A549 cells assessed as early apoptotic cells at 4 uM after 72 hrs by FITC-annexin V/propidium iodide-double staining based flow cytometry (reference value: 9.38%); format: functional
[14] = test system: A549; experiment: Induction of apoptosis in human A549 cells assessed as late apoptotic cells at 4 uM after 72 hrs by FITC-annexin V/propidium iodide-double staining based flow cytometry (reference value: 6.59%); format: functional
[15] = in vitro; conditions: mouse, L929 cells
[16] = test system: A549; experiment: Cytotoxicity against human A549 cells assessed as depletion of intracellular ATP levels at 2 uM after 72 hrs by luciferase-luciferin based assay; format: functional, cell-based
In short: as §1

[17] = test system: A549; experiment: animal or person; format: functional, Homo sapiens; conditions: Mus musculus, A549, po, read-out: TGI
[18] = test system: A549; experiment: Induction of apoptosis in human A549 cells assessed as late apoptotic cells at 1 uM after 72 hrs by FITC-annexin V/propidium iodide-double staining based flow cytometry (reference value: 6.59%); format: functional
[19] = test system: L929; experiment: Cytotoxicity against mouse L929 cells assessed as cell growth inhibition after 72 hrs by MTT assay; format: cell-based; conditions: L929, 72 h
[20] = test system: A549; experiment: Antitumor activity against human A549 cells xenografted in BALB/c nude mouse assessed as tumor necrosis at 30 mg/kg, ig administered every 2 days for 19 days by hematoxylin/eosin-staining based histological analysis; format: functional, organism-based
[21] = test system: A549; experiment: Induction of apoptosis in human A549 cells assessed as early apoptotic cells at 1 uM after 72 hrs by FITC-annexin V/propidium iodide-double staining based flow cytometry (reference value: 9.38%); format: functional
[22] = test system: A549; experiment: Cytotoxicity against human A549 cells assessed as effect on intracellular ATP levels at 6 uM after 24 hrs by luciferase-luciferin based assay; format: functional, cell-based
In short: as §1

Sequence of Epidermal growth factor receptor (Homo sapiens, UniProt P00533) (P00533 whole entry, the tested form may be a part): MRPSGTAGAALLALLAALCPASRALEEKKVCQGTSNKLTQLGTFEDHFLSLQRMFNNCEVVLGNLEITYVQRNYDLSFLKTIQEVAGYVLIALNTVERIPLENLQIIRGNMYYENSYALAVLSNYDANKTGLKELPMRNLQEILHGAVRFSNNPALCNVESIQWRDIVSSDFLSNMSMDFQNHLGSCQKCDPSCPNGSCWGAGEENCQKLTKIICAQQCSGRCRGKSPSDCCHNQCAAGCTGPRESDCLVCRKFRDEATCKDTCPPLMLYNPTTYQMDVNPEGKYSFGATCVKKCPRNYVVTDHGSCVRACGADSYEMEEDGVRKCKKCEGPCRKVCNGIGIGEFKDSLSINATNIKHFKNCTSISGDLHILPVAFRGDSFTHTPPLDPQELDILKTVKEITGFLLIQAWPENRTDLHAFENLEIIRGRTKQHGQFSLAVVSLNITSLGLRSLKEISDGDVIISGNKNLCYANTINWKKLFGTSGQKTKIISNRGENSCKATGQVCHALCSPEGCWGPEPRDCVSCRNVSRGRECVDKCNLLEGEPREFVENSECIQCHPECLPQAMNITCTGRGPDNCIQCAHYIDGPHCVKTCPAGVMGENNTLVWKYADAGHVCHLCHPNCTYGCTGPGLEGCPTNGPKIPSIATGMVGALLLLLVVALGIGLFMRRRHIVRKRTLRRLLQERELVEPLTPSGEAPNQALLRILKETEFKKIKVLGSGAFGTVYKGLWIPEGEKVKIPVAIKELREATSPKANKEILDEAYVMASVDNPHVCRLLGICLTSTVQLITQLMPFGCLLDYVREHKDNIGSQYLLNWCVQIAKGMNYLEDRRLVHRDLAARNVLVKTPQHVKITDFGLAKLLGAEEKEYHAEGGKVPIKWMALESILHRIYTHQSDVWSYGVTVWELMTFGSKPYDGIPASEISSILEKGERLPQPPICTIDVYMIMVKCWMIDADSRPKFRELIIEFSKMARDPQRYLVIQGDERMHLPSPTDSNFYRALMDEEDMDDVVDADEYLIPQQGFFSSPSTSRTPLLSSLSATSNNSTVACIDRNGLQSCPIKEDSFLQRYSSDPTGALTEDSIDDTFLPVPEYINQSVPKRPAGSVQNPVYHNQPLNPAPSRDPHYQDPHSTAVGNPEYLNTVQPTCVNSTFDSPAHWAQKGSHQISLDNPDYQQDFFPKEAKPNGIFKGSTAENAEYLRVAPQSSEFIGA
Sequence of Receptor tyrosine-protein kinase erbB-2 (P04626 whole entry, the tested form may be a part): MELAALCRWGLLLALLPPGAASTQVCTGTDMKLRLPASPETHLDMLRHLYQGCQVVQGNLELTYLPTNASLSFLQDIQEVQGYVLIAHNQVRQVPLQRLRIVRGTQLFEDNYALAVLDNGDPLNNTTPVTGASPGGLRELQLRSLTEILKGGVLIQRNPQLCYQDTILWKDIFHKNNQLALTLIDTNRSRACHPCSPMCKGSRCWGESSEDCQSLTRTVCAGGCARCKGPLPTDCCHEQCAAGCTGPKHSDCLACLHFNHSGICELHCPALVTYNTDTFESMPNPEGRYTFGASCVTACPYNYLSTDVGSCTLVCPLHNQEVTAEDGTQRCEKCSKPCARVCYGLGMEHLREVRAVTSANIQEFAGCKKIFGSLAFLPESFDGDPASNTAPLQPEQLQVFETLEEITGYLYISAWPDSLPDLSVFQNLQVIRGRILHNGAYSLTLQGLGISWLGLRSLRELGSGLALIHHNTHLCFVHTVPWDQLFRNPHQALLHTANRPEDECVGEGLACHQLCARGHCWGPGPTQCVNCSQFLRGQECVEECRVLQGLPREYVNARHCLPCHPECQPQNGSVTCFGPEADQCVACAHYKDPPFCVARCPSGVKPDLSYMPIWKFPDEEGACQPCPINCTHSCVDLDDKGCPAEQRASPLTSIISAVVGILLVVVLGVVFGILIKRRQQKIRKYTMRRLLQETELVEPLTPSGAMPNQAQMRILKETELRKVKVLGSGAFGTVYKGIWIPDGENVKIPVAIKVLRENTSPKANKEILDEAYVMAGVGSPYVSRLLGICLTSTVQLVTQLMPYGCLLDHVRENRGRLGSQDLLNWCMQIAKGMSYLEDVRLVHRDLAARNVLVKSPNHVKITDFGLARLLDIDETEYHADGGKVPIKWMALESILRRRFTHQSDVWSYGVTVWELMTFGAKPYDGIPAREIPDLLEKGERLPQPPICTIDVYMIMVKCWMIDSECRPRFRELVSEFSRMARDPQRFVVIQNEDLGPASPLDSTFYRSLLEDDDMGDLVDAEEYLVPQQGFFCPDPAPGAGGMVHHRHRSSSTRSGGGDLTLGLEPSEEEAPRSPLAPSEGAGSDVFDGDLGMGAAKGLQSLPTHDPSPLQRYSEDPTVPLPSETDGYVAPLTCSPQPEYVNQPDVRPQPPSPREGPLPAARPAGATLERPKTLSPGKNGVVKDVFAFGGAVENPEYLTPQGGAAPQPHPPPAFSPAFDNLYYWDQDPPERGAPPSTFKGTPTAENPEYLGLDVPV
Sequence of Epidermal growth factor receptor (Homo sapiens, UniProt P00533, T790M) (P00533 25-1210 T790M limits assumed): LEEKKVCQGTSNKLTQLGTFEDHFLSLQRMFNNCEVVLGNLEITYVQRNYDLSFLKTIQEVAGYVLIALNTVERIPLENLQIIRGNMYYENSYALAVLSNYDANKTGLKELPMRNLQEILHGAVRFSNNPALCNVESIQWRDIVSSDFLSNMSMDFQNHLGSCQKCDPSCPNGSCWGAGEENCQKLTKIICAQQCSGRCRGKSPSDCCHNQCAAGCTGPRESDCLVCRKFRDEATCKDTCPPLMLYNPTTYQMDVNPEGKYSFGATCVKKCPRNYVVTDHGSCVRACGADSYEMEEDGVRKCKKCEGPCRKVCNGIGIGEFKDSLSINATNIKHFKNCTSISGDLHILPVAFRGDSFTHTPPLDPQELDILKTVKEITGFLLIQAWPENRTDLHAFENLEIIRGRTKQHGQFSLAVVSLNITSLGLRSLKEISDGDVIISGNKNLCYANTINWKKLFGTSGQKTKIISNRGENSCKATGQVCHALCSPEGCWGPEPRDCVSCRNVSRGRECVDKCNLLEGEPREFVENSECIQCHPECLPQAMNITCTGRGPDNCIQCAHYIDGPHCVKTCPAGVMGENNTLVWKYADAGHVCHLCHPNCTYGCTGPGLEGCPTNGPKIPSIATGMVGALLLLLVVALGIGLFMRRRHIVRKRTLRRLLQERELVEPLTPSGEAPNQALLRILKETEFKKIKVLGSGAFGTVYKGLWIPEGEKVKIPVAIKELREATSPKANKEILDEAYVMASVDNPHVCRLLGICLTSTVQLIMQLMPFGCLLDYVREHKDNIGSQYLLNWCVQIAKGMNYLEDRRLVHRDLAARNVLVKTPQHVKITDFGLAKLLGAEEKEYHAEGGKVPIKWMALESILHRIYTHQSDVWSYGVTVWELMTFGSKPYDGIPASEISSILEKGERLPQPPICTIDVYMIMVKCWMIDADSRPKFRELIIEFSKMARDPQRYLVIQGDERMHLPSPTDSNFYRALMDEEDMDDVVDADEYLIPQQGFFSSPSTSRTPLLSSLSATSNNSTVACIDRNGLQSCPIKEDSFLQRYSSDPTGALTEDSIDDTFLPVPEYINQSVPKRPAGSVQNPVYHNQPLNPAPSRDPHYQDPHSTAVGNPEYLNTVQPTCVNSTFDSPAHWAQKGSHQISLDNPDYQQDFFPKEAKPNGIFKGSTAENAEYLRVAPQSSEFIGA

Compound	IC50 [1] [µM]	IC50 [2] [µM]	also measured
COc1cc2ncnc(Nc3cccc(F)c3)c2cc1OCCCN1CCNCCNCCNCC1	> 50	1.86	
COc1cccc(Nc2ncnc3cc(OC)c(OCCCN4CCNCCNCCNCC4)cc23)c1	> 50	3.21	
COc1cc2ncnc(Nc3ccc(F)c(Br)c3)c2cc1OCCCN1CCNCCNCC1	34.3	1.06	
CCc1cc(Br)ccc1Nc1ncnc2cc(OC)c(OCCCN3CCNCCNCCNCC3)cc12	> 50	5.65	
COc1cc2ncnc(Nc3ccc(F)c(Cl)c3)c2cc1OCCCN1CCOCC1 [GEFITINIB]			Activity [3]: Non-Toxic; Activity [4]: 7.05%; Activity [5]: 20.72%; Activity [6]: inactive; Activity [7]: Active
COc1cc2ncnc(Nc3ccc(OCc4cccc(F)c4)c(Cl)c3)c2cc1OCCCN1CCNCCNCC1	7.25	0.442	IC50 [8]: 0.0406 µM; Activity [9]: Active; Activity [6]: inactive; Activity [7]: Active; IC50 [10]: 0.0003 µM; IC50 [11]: 0.0096 µM
COc1cc2ncnc(Nc3ccc(Br)cc3F)c2cc1OCCCN1CCNCCNCC1	16.1	0.561	IC50 [10]: 0.0282 µM
COc1cc2ncnc(Nc3ccc(F)c(Cl)c3)c2cc1OCCCN1CCNCCNCC1	> 50	1.31	IC50 [10]: 0.0083 µM
COc1cc2ncnc(Nc3ccc(OCc4cccc(F)c4)c(Cl)c3)c2cc1OCCCN1CCNCCNCCNCC1	3.4	0.958	Activity [3]: Non-Toxic; Activity [12]: Dose-dependent effect; Activity [4]: 7.94%; Activity [13]: 54.62%; IC50 [8]: 0.0165 µM; Activity [5]: 81.53%; Activity [6]: inactive; Activity [14]: 4.36%; inhibition at 72 h, 1 µM [15]: 37.6%; Activity [7]: Active; Activity [16]: Active; inhibition in vivo at 30 mg/kg [17]: 44.2%; IC50 [10]: 0.0014 µM; Activity [18]: 11.16%; IC50 [19]: 2.74 µM; IC50 [11]: 0.0021 µM; Activity [20]: Active; Activity [21]: 6.25%
COc1cc2ncnc(Nc3ccc(Br)cc3F)c2cc1OCCCN1CCNCCNCCNCC1	15.2	1.84	
COc1cc2ncnc(Nc3ccc(C#N)cc3F)c2cc1OCCCN1CCNCCNCC1	> 50	12.7	
COc1cc2ncnc(Nc3cccc(F)c3)c2cc1OCCCN1CCNCCNCC1	> 50	7.91	
CCc1cc(Br)ccc1Nc1ncnc2cc(OC)c(OCCCN3CCNCCNCC3)cc12	> 50	18.8	
COc1cc2ncnc(Nc3cccc(I)c3)c2cc1OCCCN1CCNCCNCC1	26.2	2.21	
C#Cc1cccc(Nc2ncnc3cc(OC)c(OCCCN4CCNCCNCCNCC4)cc23)c1	28.6	1.11	
COc1cccc(Nc2ncnc3cc(OC)c(OCCCN4CCNCCNCC4)cc23)c1	> 50	8.53	

Compound	IC50 [1] [µM]	IC50 [2] [µM]	also measured
COc1cc2ncnc(Nc3ccc(F)c(Cl)c3)c2cc1OCCCN1CCNCCNCCNCC1	20.2	1.01	IC50 [10]: 0.0066 µM
COc1cc2ncnc(Nc3ccc(Cl)cc3Cl)c2cc1OCCCN1CCNCCNCCNCC1	23.8	4.38	
COc1cc2ncnc(Nc3cccc(I)c3)c2cc1OCCCN1CCNCCNCCNCC1	14.5	2.54	
CS(=O)(=O)CCNCc1ccc(-c2ccc3ncnc(Nc4ccc(OCc5cccc(F)c5)c(Cl)c4)c3c2)o1 [LAPATINIB]	3.64		Activity [4]: 5.73%; Activity [5]: 52.04%; Activity [6]: inactive; inhibition at 72 h, 1 µM [15]: 35%; IC50 [19]: 2.05 µM; Activity [22]: Active
COc1cc2ncnc(Nc3cccc(Br)c3)c2cc1OCCCN1CCNCCNCCNCC1	14.7	1.05	
COc1cc2ncnc(Nc3ccc(F)c(Br)c3)c2cc1OCCCN1CCNCCNCCNCC1	11.8	1.58	
COc1cc2ncnc(Nc3ccc(Cl)c(C(F)(F)F)c3)c2cc1OCCCN1CCNCCNCCNCC1	5.35	1.71	
COc1cc2ncnc(Nc3cccc(Br)c3)c2cc1OCCCN1CCNCCNCC1	34.3	2.32	
COc1cc2ncnc(Nc3cccc(C(F)(F)F)c3)c2cc1OCCCN1CCNCCNCC1	37.3	1.56	
COc1cc2ncnc(Nc3ccc(Cl)cc3Cl)c2cc1OCCCN1CCNCCNCC1	44.2	4.08	
COc1cc2ncnc(Nc3ccc(C#N)cc3F)c2cc1OCCCN1CCNCCNCCNCC1	> 50	6.37	
C#Cc1cccc(Nc2ncnc3cc(OC)c(OCCCN4CCNCCNCC4)cc23)c1	> 50	2.23	
COc1cc2ncnc(Nc3cccc(Cl)c3)c2cc1OCCCN1CCNCCNCC1	> 50	1.12	
COc1cc2ncnc(Nc3cccc(C(F)(F)F)c3)c2cc1OCCCN1CCNCCNCCNCC1	15.7	1.95	
COc1cc2ncnc(Nc3cccc(Cl)c3)c2cc1OCCCN1CCNCCNCCNCC1	27.1	1.42	
COc1cc2ncnc(Nc3ccc(Cl)c(C(F)(F)F)c3)c2cc1OCCCN1CCNCCNCC1	6.23	2.98	

Reference: ChEMBL document CHEMBL4325914, “Design and Evaluation of Potent EGFR Inhibitors through the Incorporation of Macrocyclic Polyamine Moieties into the 4-Anilinoquinazoline Scaffold” (J Med Chem, 2018)
